Experimental data: article PMC5200953 (Dalton transactions (Cambridge, England : 2003), 2015)
Entries after “also recorded” stand apart in the source; their conditions may differ.

Experiments:
[1] = tested on: sstr2-transfected HCT116 tumours; assay: Biodistribution in mice bearing subcutaneous sstr2-transfected HCT116 tumours; type: in vivo
Summary of the method: (§1)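 Mice with subcutaneous sstr2-transfected HCT116 tumours received the 64Cu-labelled test conjugate. Activity was measured in blood, liver, kidney, muscle, bone, adrenal, pancreas and tumour at 1, 4 and 24 h p.i. A blocking group received co-administered Y3-TATE, assessed at 4 h p.i. Tumour-to-blood, -muscle, -kidney and -liver ratios were calculated. n = 4 per group; P-values were reported for group comparisons.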

[2] = as above; type: in vivo; details: mouse, n = 4; for tissue uptake at 1 h: 1 h p.i.; for tissue uptake at 4 h: 4 h p.i.; for tissue uptake at 24 h: 24 h p.i.
Summary of the method: as §1

[3] = tested on: sstr2-transfected HCT116 tumours; assay: PET/CT imaging at 2 h p.i. in mice bearing sstr2-transfected HCT116 xenografts; type: in vivo; details: with the exception of kidneys
Summary of the method: (§2)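 PET/CT imaging was done at 2 h p.i. with the 64Cu-labelled test conjugate. Mice bore subcutaneously implanted sstr2-transfected HCT116 xenografts. The blocked mouse was co-administered Y3-TATE (10 mg/kg). Tumour standard uptake value (SUV) was read from the images.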

[4] = as above; type: in vivo; details: mouse, tumour, tumour standard uptake value (SUV), n = 2
Summary of the method: as §2

[5] = tested on: sstr2-transfected HCT116 cells; assay: Cellular internalization assay; type: cell-based

C[C@@H](O)[C@H](NC(=O)[C@@H]1CSSC[C@H](NC(=O)[C@@H](Cc2ccccc2)NC(=O)Cn2cc(CN3CCCN4CCN(CCCN(CP(=O)(O)O)CC4)CC3)nn2)C(=O)N[C@@H](Cc2ccc(O)cc2)C(=O)N[C@H](Cc2c[nH]c3ccccc23)C(=O)N[C@@H](CCCCN)C(=O)N[C@@H]([C@@H](C)O)C(=O)N1)C(=O)O (64Cu complex, metal not drawn) [Compound 6]
kidney uptake, in words ([1]; 1, 4, and 24 h p.i.): consistently high uptake | uptake in sstr2-expressing organs (adrenal, pancreas, tumour), in words ([1]; 1, 4, and 24 h p.i.): high tracer uptake | blocking of tumour uptake by co-administered Y3-TATE ([1]; 4 h p.i., P < 0.0001, n = 4): 91% | blocking of adrenal uptake by co-administered Y3-TATE ([1]; 4 h p.i., P = 0.0051, n = 4): 70% | in vivo stability of the copper complex, in words ([1]; inferred from relatively low liver activity): reasonable in vivo stability | time of maximum tumour uptake ([1]; p.i., n = 4): 4 h | tissue uptake at 1 h ([2]; adrenal, Adrenal uptake): 1.14 ± 0.46 %ID/g | tissue uptake at 4 h ([2]; adrenal, Adrenal uptake, blocked with co-administration of Y3-TATE): 0.37 ± 0.05 %ID/g | tissue uptake at 4 h ([2]; adrenal, Adrenal uptake): 1.24 ± 0.4 %ID/g | tissue uptake at 1 h ([2]; blood, Blood uptake): 0.34 ± 0.13 %ID/g | tissue uptake at 4 h ([2]; blood, Blood uptake, blocked with co-administration of Y3-TATE): 0.22 ± 0.04 %ID/g | tissue uptake at 4 h ([2]; blood, Blood uptake): 0.2 ± 0.03 %ID/g | tissue uptake at 24 h ([2]; blood, Blood uptake): 0.15 ± 0.06 %ID/g | tissue uptake at 1 h ([2]; bone, Bone uptake): 0.46 ± 0.16 %ID/g | tissue uptake at 4 h ([2]; bone, Bone uptake, blocked with co-administration of Y3-TATE): 0.2 ± 0.04 %ID/g | tissue uptake at 4 h ([2]; bone, Bone uptake): 0.5 ± 0.24 %ID/g | tissue uptake at 24 h ([2]; bone, Bone uptake): 0.35 ± 0.1 %ID/g | tissue uptake at 1 h ([2]; kidney, Kidney uptake): 15.9 ± 3.03 %ID/g | tissue uptake at 4 h ([2]; kidney, Kidney uptake, blocked with co-administration of Y3-TATE): 16.1 ± 5.03 %ID/g | tissue uptake at 4 h ([2]; kidney, Kidney uptake): 21 ± 2.84 %ID/g | tissue uptake at 24 h ([2]; kidney, Kidney uptake): 14.7 ± 2.53 %ID/g | tissue uptake at 1 h ([2]; liver, Liver uptake): 1.13 ± 0.16 %ID/g | tissue uptake at 4 h ([2]; liver, Liver uptake, blocked with co-administration of Y3-TATE): 1.32 ± 0.3 %ID/g | tissue uptake at 4 h ([2]; liver, Liver uptake): 1.3 ± 0.1 %ID/g | tissue uptake at 24 h ([2]; liver, Liver uptake): 1.05 ± 0.1 %ID/g | tissue uptake at 1 h ([2]; muscle, Muscle uptake): 0.22 ± 0.15 %ID/g | tissue uptake at 4 h ([2]; muscle, Muscle uptake, blocked with co-administration of Y3-TATE): 0.09 ± 0.03 %ID/g | tissue uptake at 4 h ([2]; muscle, Muscle uptake): 0.07 ± 0.02 %ID/g | tissue uptake at 24 h ([2]; muscle, Muscle uptake): 0.06 %ID/g | tissue uptake at 1 h ([2]; pancreas, Pancreas uptake): 6.71 ± 0.22 %ID/g | tissue uptake at 4 h ([2]; pancreas, Pancreas uptake, blocked with co-administration of Y3-TATE): 0.3 ± 0.07 %ID/g | tissue uptake at 4 h ([2]; pancreas, Pancreas uptake): 4.41 ± 0.95 %ID/g | tissue uptake at 24 h ([2]; pancreas, Pancreas uptake): 1.84 ± 0.64 %ID/g | tissue uptake at 1 h ([2]; tumour, Tumour uptake): 4.73 ± 1.17 %ID/g | tissue uptake at 4 h ([2]; tumour, Tumour uptake, blocked with co-administration of Y3-TATE): 0.69 ± 0.22 %ID/g | tissue uptake at 4 h ([2]; tumour, Tumour uptake): 7.54 ± 1.43 %ID/g | tissue uptake at 24 h ([2]; tumour, Tumour uptake): 4.39 ± 1.71 %ID/g | tumour uptake and contrast by PET/CT, in words [3]: excellent tumour uptake and contrast | SUV at 2 h [4]: 2.25 ± 0.49 SUV | internalized ([5]; after 4 h, sstr2-transfected HCT116 cells): 38 %ID/mg protein | surface bound, and thus internalized 6, blocked by excess Y3-TATE ([5]; cells pre-incubated with excess Y3-TATE, P < 0.0001, n = 3): More than 95% | internalization, in words ([5]; sstr2-transfected HCT116 cells): internalized rapidly and specifically; also recorded: quickly bound to the cell surface, and was steadily internalized
